B1: tRNA (parent)
chain: GUUCCGUUGGCGUAAUGGUAACGCGUCUCCCUCCUAAGGAGAAGACUGCGGGUUCGAGUCCCGUACGGAACG

This sample holds only a part of the variants without activity.

The record followed here is the RNAGym collection of RNA variant scans (doi:10.1126/science.aae0568).

The variants in this data set derive from B1. As to the kind of experiment: yeast fitness relative to wild type (ratio to wild type); higher = fitter; tRNA-Arg(CCU), competitive growth, 37 C, YPD. A digest of the protocol:
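Amplicons of the tRNA-Arg(CCU) gene were sequenced, 100-nucleotide paired-end, from the start population and from each end population of a pooled yeast competition. The competition, in six parallel replicates, lasted 24 hours in YPD at 37°C. Fitness relative to wild type was calculated from changes in genotype frequencies. Genotypes had to have ≥ 100 starting reads, and estimates < 0.5 were set to 0.5.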
GUUCCGAUGGCGUAAUGGUAACGCGUCUCCCUCCUAAGGAGAAGACUGCGGCUUCGAGUCCCGUACGGAACG: the yeast fitness was found to be 0.55. To GUUCCGAAGCCGUAAUGGUAACGCGUGUCCCUCGUAAGGAGAAGACUGCGGGUUUGAGUCCCGUACGGAACG belongs 0.527; to GUUCCGAUGGCGUAAUGGUAACGCGUCUCCCUCCUAAGGAGAAGACAGCGGGUUCGAGUCCCGUGCGGAACG, 0.523. In the case of GUUCCGAUGGCGUAACGGUAACGCGUCUUCAUCCUAAGGAGAAGACUGCGGGUUCGAGUCCCGUAGUGAACG it was at most 0.5; in that of GUUCCGAUGGCGUAAUGGUAACGCGUCUCCCCCCUAAGGAGAAGACUGCGGGUUCGAGUCCCGUGCGGAACG, 0.558.

Consider GUUCCGAUGGCGUAAUGGUAACGCGUCUCCCACCUAAGGAGUAGACUGCGGGUUCGAGUACCGUACGGAACG, for which the yeast fitness was 0.619. Consider GUUCCGAUGGCGUAAUGGUAACGCGUCUCCCCGCUAAGGAGAAGACUGCGGGUUCGAGUCCCGUACGGAACG, for which the yeast fitness was at most 0.5.

Consider GUUCCGAUGGCGUAACAGUAACGCGUCUUCAUCCUAAGGAGAAGACUGCGGGUUCGAGUCCCGUAGUGAACG, for which the yeast fitness is at most 0.5. In the case of GUUCCGAUGGCGUAAAGGUAACGCGUCUUCCUCCUAAGGAGAAGACUGCGGGUUCGAGUUCCGUAGGAAACG it was at most 0.5; in that of GUUCCGAUGGCGUAAUGGUAACGCGUCUCCCGCCAAAGGAGAAGACUGCGGGUUCGAGUCCCGUACGGAACG, at most 0.5.

Turning to GUUCCGAUGGCGUAAUGGUAACGCGUCUCCCUCCUAAGGAGAAGACUGCCGGUUCGAGUCCCGUACGGAACG, the yeast fitness was 0.684. To GUUCCGAUGGCGUAAUGGUAACGCGUCUCCCUCCUAAGGAGAAGACUGCUGGUUCGAGUCCCGUACGGAACG belongs 0.69; to GUUCCGAGGGCGUGAUGGUAACGCGUCUCCCUCCUUAGGAGAUGACUGCGGGUUCGAGUCCCGUACGGAACG, at most 0.5. To GUUCCGAUGGCGUAAUGGUAACGCGUCCCCCUCCUAAGGAGAAGACUGCGGGUUCGAGUCCCGUACGGAACG belongs 0.711; to GUUCCGAUGGCGUAAUGGUAACGCGUCACCCUCCUAAGGAGAAGACUGCGGGUUCGAGUCCCGUACGGAACG, 0.605. In the case of GUUCCGACAGCGUAAUGGUAACGCGUCUCCCGCCUAAGGAGUAGACUGCGGGUUCGAGUCCCGUACGGAACG it was 0.561; in that of GUUCCGAUGGCGUAAAGGUAACGCGUCUCCCUCCUAAGGAGAAGACUGCGGGUUCGAGUCCCGUACGGAACG, 0.743; in that of GUUCCGAUGGCGUAAUGGACACGCGUCUCCCUCCUAAGGGGAAGACUGCGGGUUCGAGUCCCGUACGGAACG, at most 0.5. In the case of GUUCCGAGGGCGUAAUGGUAACGCGUCUCGCUCCUAAGGAGAAGACUGCGGGUUCGAGUCCCAUACGGAACG, the yeast fitness was at most 0.5. In the case of GUUCCGAAGCCGUAAUGGUAACGCGUGUCCCUCGUAAGGAGAAGACUGCGGGUUUGGGUCCCGUACGGAACG it was at most 0.5; in that of GUUCCGAAGGCGUAAUGGUAACGCGUCUCCCUCCCAAGGAGAAGACUGCGGGUUCGAGUCCCGUACGGAACG, 0.601; in that of GUUCCGAUGGCGUAAUGGUAACGCGUCUCCCUCCUAAGGACAAGACUGCGGGUACGAGUCCUGUACGGAUCG, at most 0.5. In the case of GUUCCGAUGGCGUAAUGGAAACGCGUCUCCCUCCUAAGGAGAAGACUGCGGGUUCGAGUCCCGUACGGAACG it was 0.752; in that of GUUCCGAUGGCGGAAUGGUAACGCGUCUCCCUCCUAAGGAAAAGACUGCGGGUUCGAGUCCCGUACGGAACG, at most 0.5; in that of GUUCCGAUGGCGUAAUGGUAACGCGUCUCCCUCCUAAGCAGAAGACUGCGGGUUAGAGUCCCGUACGGAACG, 0.723.

For GUUCCGAUGGCGUAAUGGUAACGCGUCGCACUCCUAAGGAGAAGACUGCGGAUUCGAGUCCCGUACGGUACG, the yeast fitness was 0.607. To GUUCCGAUGGCGUAAUGGUAACGCGUCUCCCUCCUAAGGAGAAGACUGCGCGUUCGAGUCCCGUACGGAACG belongs 0.553. As to GUUCCGAUGGCGUAAUGGUAACGCGUCUCCCUCCUAAGGAGAAGACUGCGAGUUCGAGUCCCGUACGGAACG, the yeast fitness amounted to 0.652. To GUUCCGAUGGCGUAACAGUAACGCGUCUUCAUCCUAAGGAGAAGACUGCGGGUUCGAGUCCCGUACGGAACG belongs at most 0.5; to GUUCCGAAGCCGUAAUGGUAACGCGUGUCCCUCGCAAGGAGAAGACUGCGGGUUUGAGUCCCGUACGGAACG, at most 0.5; to GUUCCGAUGGCGAAAUGGUAACGCGUCUCCCUCCUAAGGAGAAGACUGAGGGUUCGAGUCCCGUACGGAACG, at most 0.5. For GUUCCGAUGGCGUAAUGGUAACGCGUCUCCCUCCUAAGGAGAAGACUGCGGGUUCGAGUCCCGUACGCAACG, the yeast fitness is 0.811.

For the variant GUUCCGAUGGCGUAAUGGUAACGCGUCUCCCUCCUAAGCAGAAGAGUGUGGGUUCGAGUCCUGUACGGAACG, the yeast fitness was at most 0.5. In the case of GUUCCGAUGGCGUAAUGGAAACGCGUAUCUCUCCUAAGGACAUGACUGAGGGUUCGAGUCCCGUACGGAACG it was at most 0.5; in that of GUUCCGAUGGCGUAAUGGUAACGCGUCUCCCUCCUAAGGAGAAGACUGCGGGUUCGAGUCCCGUACCGAACG, 0.669; in that of GUUCCGAUGGCGUAAUGGUAACGCGUCUCCCUCCUAAGGAGAAGACUGCGGGUUCGAGUCCCGUACAGAACG, 0.781.

As for GUUCCGAUGGCGUAAUGGUAACGCGUCUCCCUCCUAAGGAGAAGACUGCCGGCUUGAGUCCCGUACGGAACG, the yeast fitness is at most 0.5. In the case of GUUCCGACGGCGUAAUGGUAACGCGUCUCCCUCCUCAGGAGAAGACUGCGCGUUCGAGUCCCGUACGGAACG it was at most 0.5; in that of GUUCCGACGGCGUAAUGGUAACGCGUCUCCCUCCUAAGGAGAAGACUGCGGGUUCGAGUCUCGUACGGAACG, 0.604.

As to GUUCCGAAGGCGUAAUGGUAACGCGUCUCCCUCCCAAGGAGAAGACUGCGGGUUCGAGUCCAGUACGGAACG, the yeast fitness is 0.537. Take GUUCCGAUGGCGUAAUGGUAACGCGUCUCCCUCCUAAGGAGAAGACUGCGGGUUCCAGUCCCGUAUGGAACG: the yeast fitness was at most 0.5. In the case of GUUCCGAGGGCGUAAUGGUAACGCGUCUCCCUCAUAAGGAGAAGACUGCGGGUUCGACUCCAGUACGGCACG it was at most 0.5; in that of GUUCCGAAGGCGUAAUGGUAACGCAUCUCCCUCCUAAGGAGAAGACUGCGGGUUCGAGUCCGGUACGGAACG, at most 0.5; in that of GUUCCGAGGGCGUAAUGGUAACGCGUCUCGCUCCUAAGGAGAAGACUGCGGGUUCGAGUCCCGUACGGAACG, at most 0.5. In the case of GUUCCGAUGGCGUAAUGGAAACGCGUCUCCCUCCUAAGGAGAAGACUGUGGGUUCCAGUCCCCUACGGAACG it was at most 0.5; in that of GUUCCGAUGGCGUAAUGGUAACGCGUCUCCCUCCUAAGGACAAGACUGCGGGUUCGAGUCCCCUUCGGAACG, at most 0.5. To GUUCCGAUGGCGUAAUGGUAACGCGUCUCCCGCCUAUGGAGAAGACUGUGGGUUCGAGUCCCGUACGGAACG belongs 0.642; to GUUCCGACGGCGUAAUGGUAACACGUCUCCCUCCUAAGGAGAAGACUGCGGGUUCCAGUCCCGUAGGGAACG, 0.677; to GUUCCGAUGGCGUAAUGGAAACGCGUCUACCUCCUAAGGAGAAGACUGCGGGUUCGAGUCCCGUACGGAACG, at most 0.5. GUUCCGAUGGCGUAAUGGUAACGCGUCUCCCUCCUAAGGAGAACUCUGCGGGUUCGAGUCCCGUACGGAACG: the yeast fitness was 0.503. On to GUUCCGAUGGCGUAAUGGUAACGCGUCUCCCUCCUAAGGAGAACACUGUGGGUUCGAGUCAUGUAUGGAACG, for which the yeast fitness was at most 0.5. To GUUCCGAUGGCGAAAUGGUAACGCGUCUCCCUCCUAAGGAGAAGAGUGCGGGUUCGAGUCCCGUAUGGAACG belongs at most 0.5; to GUUCCGAGGGCGUAAUGGUAACGCGUCUCGCUCCUAAGGAGAAGACUGCGGGUUCGAGUCCCGUACGGAUCG, 0.518; to GUUCCGAUGGCGUAAUGGUAACGCGUCCCCCUCCUAAGGAGAAGACUGCGGGUUCGAGUCCGGUACGGAACG, at most 0.5. For GUUCCGAUGGCGUAAUGGGAACGCGUCUCCCUCCUAAGGAGAAGACUGCGGGUUCGAGUGCCGUACGGAACG, the yeast fitness is at most 0.5. GUUCCGAGGGCGUAAUGGUAACGCGUCUCCCUCCUAAGGAGAAGACUGCGAGUUCGAGUCCCGUACGGCACG: the yeast fitness was at most 0.5. Regarding GUUCCGAUGGCGUAAUGGUAACGCGCCUCCCUCCUAAGGGGAUGACUGAGGGUUCGAGUCCCGUACGGAACG, the yeast fitness came to 0.622. To GUUCCGAUGGCGUAAUGGGAACGCGCCUGCCUCCUAAGGAGAAGACUGCGGGUUCGAGUCCCGUACGGAACG belongs at most 0.5; to GUUCCGAAGGCGUAAUGGUAACGCGUCUCCCUCCUAAGGAGAAGACUGCGGGUUCGAGUCCCGUACCGAACG, at most 0.5; to GUUCCGAUGGCGUAAUGGUAACGCGUCACCCUCCUAAGGAGAAGACUGCGGGUUCGAGUCCCGUACGGCACG, at most 0.5. Take GUUCCGAUGGCGUAAUGGUAACGCGUCACCCUCCUAAGGAGAAGACUGCGGGUUCGAGUCUCGAACGGAACG: the yeast fitness is at most 0.5. In the case of GUUCCGAUGGCGUAAUGGUAACGCGUCUCCCUCCUAAGGAGAAGACUGCGGGUUCGACUCCCGUACGGAACG, the yeast fitness was found to be 0.918. GUUCCGAUGGCGUAAUGGUAACGCGUCUCCCUCCUAAGGAGAAGACUACGGGUUCGAGUCCCGUACGGAACG: the yeast fitness was determined as 0.99.

In the case of GUUCCGAUGGCGUAAUGGAAACGCGUCUCCCCCCUAAGGAGAAGACUGCGGGUUCGAGUCCCGUACGGAACG, the yeast fitness amounted to 0.829. To GUUCCGAUGGCGUAAUGGUAACGCGUCUCCCUCCUAAGGAGAAGACUGCGCGUUCCAGUCACGUACGGAACG belongs at most 0.5.

Take GUUCCGAAGCCGUAAUGGUAACGCGUGUCCCUCGUAAGGAGAAGACUGCGGGUUCGAGUCCCGUACGGAACG: the yeast fitness was determined as 0.564. To GUUCCGAUGGCGUAAUGGUAACGCGUCUCCCUCCUAAGGACAAGACUGCGGGUUCGAGUCCCGUACGGAACG belongs 0.684. In the case of GUUCCGAUGGCGAAAUGGUAACACGUCUCCCUCCUAAGGAGAAGACUGCGGGUUCGAGUCCCGUACGGAACG it was at most 0.5; in that of GUUCCGAUGGCGUAAUGGUAACGCGCCUCCCUCCUAAGGAGAAGACUGCGGGUUCGAGUCCCGUACGGUACG, 0.574; in that of GUUCCGAUGGCGUAAUGGGAACGCGUCUCCCUCCUAAGGAGAAGACUGCGGGUUCGAAUCCCGUACGGCACG, 0.527.

As for GUUCCGAUGGCGAAAUGGUAACGCGUCUCCCUCCUAAGGAGAAGACUGCGGGUUCGAGUCCCGUACGGCACG, the yeast fitness was at most 0.5. As for GUUCCGAUGGCGUAAUGGACACGCGUCUCCCUCCUAAGGGGAAGACUGCGGGUUCGAGUCCCGUACGGUACG, the yeast fitness came to 0.503.

In the case of GUUCCGAUGGCGUAAUGGUAACGCGUCUCCCUCCUAAGGAGAAGACUACGGGUUCGAGCCACAUACGGAACG, the yeast fitness was at most 0.5. In the case of GUUCCGAUGGCGUAACAGUAACGCGUCUUCAUCCCAAGGAGAAGACUGCGGGUUCGAGUCCCGUAGUGAACG it was at most 0.5; in that of GUUCCGAUGGCGUAAUGGUAACGCGUCUCCCUCCCAAGGACAAGACUGCGGGUUCGAGUCCCGUACGGAUCG, at most 0.5.
